Assay [1] concerns GFP-Wingless. The assay can be described thus: In vivo trapping of GFP-Wingless at the surface of wing imaginal disc cells. On the set-up: species or system Drosophila. To be noted: overexpressed with ptc-Gal4 in wing imaginal discs. The procedure, abridged: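 GFP-Wingless knock-in wing discs with V5-tagged human GPC4, GPC6, GPC3 or GPC5 driven by ptc-Gal4, crossed at 25°C. Surface capture of GFP-Wingless imaged by confocal microscopy after immunostaining with Alexa-conjugated secondaries and DAPI mounting. Three independent repeats.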

The next assay has as its system Distal-less. To be noted: overexpressed; ref [13],[14]; cited from earlier work.
The test system of a further assay is GFP-Wingless[S239A]. Put plainly: In vivo trapping of GFP-Wingless[S239A] at the surface of imaginal disc cells. On the set-up: species or system Drosophila. To be noted: glypican overexpressed with ptc-Gal4 in imaginal discs.
Assay [2] relates to senseless. The settings on record: overexpressed; ref [13],[14]; cited from earlier work.
The next assay deals with Wingless. To be noted: ref [13],[14]; cited from earlier work.
Assay [3] concerns GFP-Wingless. The assay can be described thus: Colocalisation with morphotrap-enriched GFP-Wingless in wing discs. It is filed as in vivo, Drosophila. The settings on record: n=4 (Dlp^ΔGPI-V5), n=13 (ApoL), n=10 (Hrs). In short, it runs like this:
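For ApoL and Hrs, morphotrap is driven by dpp-Gal4 and the endogenous proteins are immunostained. For Dlp ΔGPI-V5, morphotrap is driven by dpp-LexA and Dlp by wg-Gal4, limited to 24 h with Gal80ts (18°C rearing, 29°C shift). Confocal imaging; colocalisation scored where domains intersect; SD; three repeats.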

The subject of assay [4] is GFP-Wingless. Put plainly: Solubilisation of GFP-Wingless in serum-free S2 cell medium. It is filed as cell-based, Drosophila. The settings on record: conditioned medium from S2 cells expressing Dlp^ΔGPI-V5 added to S2 cells expressing GFP-Wingless, 12hrs, concentrated 20-fold, Western blot.
The test system of assay [5] is senseless. The assay can be described thus: Effect of overexpression on high target gene senseless in wing discs. It is filed as in vivo, Drosophila. To be noted: driven with ptc-Gal4 in wing discs. In short, it runs like this: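 Wing discs from crosses at 25°C, with V5-tagged human glypican UAS-attB transgenes driven by ptc-Gal4 (senseless) or en-Gal4 (Distal-less). Discs immunostained with Alexa-conjugated secondaries, DAPI-mounted and imaged by confocal microscopy. Distal-less signal quantified in boxed regions and plotted separately for anterior and posterior compartments. Three independent repeats.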

Assay [6] concerns GFP-Wingless. The settings on record: culture medium, literature; ref [6],[22]; cited from earlier work.
The nature of assay [7]: Lipid binding of furin-site mutant vs wild-type Dlp^core. To be noted: furin sites destroyed: K398Q, K399A, R402Q, R438Q, R441A.

Consider 6 molecules from publication PMC7610841 (Nature, 2020).

“Also recorded” adds a separate entry of the source.

B1: Dlp: Drosophila glypican Dally-like protein (protein)
chain: PQVAALAAPNPAGGVAGSSIIDQFSPNCSAVTHIFQARGIDAIEIPQKPSNERVLRYCESPSVGTCCTYNMETRMAMQSRQQLEGHTKDQISRMSGILGSKATKFKDIFTALLKESRTQFNSMFIRTYGVIYERNSYVFSDLFKELETYFANGRVDLLEVMDKFFNTLYQKMFTVLNTQYTFDENYMRCVSEHMKELKPFGDVPDKLSVQIKRSFVATRTYGQALTTASEVAKKVLNVRLNADCTGALTKMQHCGACKGYTEKPCTNYCVNVIKGCLHYQHEFDSEWENFAMAMDKVAERLLGSFNIVMVVEPLNIKISEAIMNFQDSGQDITNRVFQGCGRPKLKKMKRSISPKLQGVQILNARSPVEADTLDIDETLDEAIVLRERRAAEPGSQETSAQQSQEQGVGKSGNGGGGGGGNNRRQQQRRKQQQQRRKQQNNRDDNDDDDNESGGGREPILDRIVRDIRQRVKDYKKFWSNLPHSVCSNEDIASSSDVDGMCWNGHTIDRYMHSITTEHGSNPEFTGNPASTKQTAQMASQLSHLKNAIVHLRNAYNGQDVEWSEQEELPYAGSGAGSGSGSEDDEDDDEGSGLGPFEPSHKPDVERPSVDADNDDDEDAGGRGHMPTHTSRPTSGVDDKNPLIHTTHFDQDHNDLDEDHRQLDEDEDTDAG
modifications: left off: HA, end not stated, kept
For B1, in the assay with GFP-Wingless [1], the “trapping of GFP-Wingless at the cell surface” value (from here on “trapping … at the cell surface”) is reported as “duly trapped endogenous-level GFP-Wingless; also recorded: captures GFP-Wingless”. The “biphasic activity in wing imaginal discs: distal-less” value with Distal-less is recorded as “extending the range of the low target gene distal-less”. Also, in the assay on GFP-Wingless[S239A], the “trapping of GFP-Wingless[S239A] (unlipidated)” value is “did not detectably trap; also recorded: not GFP-Wingless[S239A]”. In the assay with senseless [2], the “biphasic activity in wing imaginal discs: senseless” value is on record as “inhibiting the high target gene senseless”.

B2: Dlp^ΔGPI: secreted form of Dlp lacking its membrane anchor, amino acids 53-723 (protein)
chain: B1 chain
modifications: left off: V5, C-terminal, kept
Consider B2, for which the “binding to Wingless” value with Wingless is “known to bind Wingless”. For the same molecule, the “colocalisation with morphotrap-enriched GFP-Wingless” value in the assay with GFP-Wingless [3] was “colocalizes”. Moreover, the “solubilisation of GFP-Wingless, added conditioned medium” value is reported as “A similar effect was seen” in the assay with GFP-Wingless [4] and “stabilises GFP-Wingless in solution” in the assay with GFP-Wingless [4] (listed as Dlp^ΔGPI-V5).

B3: GPC6: human glypican of Dlp family; secreted ΔGPI form (amino acids 1-529) in solubilisation assays (protein)
chain: DVKARSCGEVRQAYGAKGFSLADIPYQEIAGEHLRICPQEYTCCTTEMEDKLSQQSKLEFENLVEETSHFVRTTFVSRHKKFDEFFRELLENAEKSLNDMFVRTYGMLYMQNSEVFQDLFTELKRYYTGGNVNLEEMLNDFWARLLERMFQLINPQYHFSEDYLECVSKYTDQLKPFGDVPRKLKIQVTRAFIAARTFVQGLTVGREVANRVSKVSPTPGCIRALMKMLYCPYCRGLPTVRPCNNYCLNVMKGCLANQADLDTEWNLFIDAMLLVAERLEGPFNIESVMDPIDVKISEAIMNMQENSMQVSAKVFQGCGQPKPAPALRSARSAPENFNTRFRPYNPEERPTTAAGTSLDRLVTDIKEKLKLSKKVWSALPYTICKDESVTAGTSNEEECWNGHSKARYLPEIMNDGLTNQINNPEVDVDITRPDTFIRQQIMALRVMTNKLKNAYNGNDVNFQDTSDESSGSGSGSGCMDDVCPTEFEFVTTEAPAVDPDRREVDS
modifications: left off: V5, internal (immediately after the signal peptide), state not stated
For the molecule B3, in the assay with GFP-Wingless [1] (listed as hGPC6), the “trapping … at the cell surface” value is on record as “trapped Wingless”. Further, the “effect on high target gene senseless” value in the assay on senseless [5] is “inhibit the high target gene senseless”.

B4: GPC4: human glypican of Dlp family; secreted ΔGPI form (amino acids 1-487) in solubilisation assays (protein)
chain: ALLAAELKSKSCSEVRRLYVSKGFNKNDAPLHEINGDHLKICPQGSTCCSQEMEEKYSLQSKDDFKSVVSEQCNHLQAVFASRYKKFDEFFKELLENAEKSLNDMFVKTYGHLYMQNSELFKDLFVELKRYYVVGNVNLEEMLNDFWARLLERMFRLVNSQYHFTDEYLECVSKYTEQLKPFGDVPRKLKLQVTRAFVAARTFAQGLAVAGDVVSKVSVVNPTAQCTHALLKMIYCSHCRGLVTVKPCYNYCSNIMRGCLANQGDLDFEWNNFIDAMLMVAERLEGPFNIESVMDPIDVKISDAIMNMQDNSVQVSQKVFQGCGPPKPLPAGRISRSISESAFSARFRPHHPEERPTTAAGTSLDRLVTDVKEKLKQAKKFWSSLPSNVCNDERMAAGNGNEDDCWNGKGKSRYLFAVTGNGLANQGNNPEVQVDTSKPDILILRQIMALRVMTSKMKNAYNGNDVDFFDISDESSGEGSGSGCEYQQCPSEFDYNATDHAGKSANEKADS
modifications: left off: V5, internal (immediately after the signal peptide), state not stated
On to B4, for which, in the assay on GFP-Wingless [1] (listed as hGPC4), the “trapping … at the cell surface” value is “trapped Wingless”. In addition, the “effect on high target gene senseless” value in the assay on senseless [5] is on record as “inhibit the high target gene senseless”.

B5: Afamin: lipid-binding protein (protein, UniProt P43652 22-599, looked up)
Afamin: LPTQPRDIENFNSTQKFIEDNIEYITIIAFAQYVQEATFEEMEKLVKDMVEYKDRCMADKTLPECSKLPNNVLQEKICAMEGLPQKHNFSHCCSKVDAQRRLCFFYNKKSDVGFLPPFPTLDPEEKCQAYESNRESLLNHFLYEVARRNPFVFAPTLLTVAVHFEEVAKSCCEEQNKVNCLQTRAIPVTQYLKAFSSYQKHVCGALLKFGTKVVHFIYIAILSQKFPKIEFKELISLVEDVSSNYDGCCEGDVVQCIRDTSKVMNHICSKQDSISSKIKECCEKKIPERGQCIINSNKDDRPKDLSLREGKFTDSENVCQERDADPDTFFAKFTFEYSRRHPDLSIPELLRIVQIYKDLLRNCCNTENPPGCYRYAEDKFNETTEKSLKMVQQECKHFQNLGKDGLKYHYLIRLTKIAPQLSTEELVSLGEKMVTAFTTCCTLSEEFACVDNLADLVFGELCGVNENRTINPAVDHCCKTNFAFRRPCFESLKADKTYVPPPFSQDLFTFHADMCQSQNEELQRKTDRFLVNLVKLKHELTDEELQSLFTNFANVVDKCCKAESPEVCFNEESPKIGN
Turning to B5, the “release of soluble Wnt on addition of lipid-binding protein” value in the assay on GFP-Wingless [6] was “enables the release of soluble Wnt”.

B6: furin mutant form: Dlp^core form where both furin sites were destroyed (protein)
chain: DQFSPNCSAVTHIFQARGIDAIEIPQKPSNERVLRYCESPSVGTCCTYNMETRMAMQSRQQLEGHTKDQISRMSGILGSKATKFKDIFTALLKESRTQFNSMFIRTYGVIYERNSYVFSDLFKELETYFANGRVDLLEVMDKFFNTLYQKMFTVLNTQYTFDENYMRCVSEHMKELKPFGDVPDKLSVQIKRSFVATRTYGQALTTASEVAKKVLNVRLNADCTGALTKMQHCGACKGYTEKPCTNYCVNVIKGCLHYQHEFDSEWENFAMAMDKVAERLLGSFNIVMVVEPLNIKISEAIMNFQDSGQDITNRVFQGCGRPKLQAMKQSISPKLQGVQILNARSPVEADTLDIDETLDEAIVLQERAAAEPGSQETSAQQSQEQGVGKSGNGGGGGGGNNRRQQQRRKQQQQRRKQQNNRDDNDDDDNESGGGREPILDRIVRDIRQRVKDYKKFWSNLPHSVCSNEDIASSSDVDGMCWNGHTIDRYMHSITTEHGSNPEFTGNPASTKQTAQMASQLSHLKNAIVHLRNAYNGQDVEWSEQ
modifications: left off: Twin-Strep, C-terminal, cleaved
Turning to B6, the “lipid binding behaviour vs wild-type form” value in [7] was “No difference in lipid binding behaviour”.
